Experiments:
Histamine H3 receptor [1] = target: Histamine H3 receptor (Rattus norvegicus, UniProt Q9QYN8); assay: Displacement of [3H]R-alpha-methylhistamine from rat histamine H3 receptor by cell-based assay
Method in brief: (§1)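 Radioligand binding with [³H]R-α-methylhistamine on membranes of CHO or HEK293 cells expressing human, rat or mouse H₃ receptor.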

Histamine H2 receptor = Histamine H2 receptor (Homo sapiens, UniProt P25021); assay: Inhibition of human histamine H2 receptor
Histamine H3 receptor [2] = target: Histamine H3 receptor (Mus musculus, UniProt P58406); assay: Displacement of [3H]R-alpha-methylhistamine from mouse histamine H3 receptor by cell-based assay; method in brief: as §1
Sequence of Histamine H3 receptor (Mus musculus, UniProt P58406) (P58406 whole entry): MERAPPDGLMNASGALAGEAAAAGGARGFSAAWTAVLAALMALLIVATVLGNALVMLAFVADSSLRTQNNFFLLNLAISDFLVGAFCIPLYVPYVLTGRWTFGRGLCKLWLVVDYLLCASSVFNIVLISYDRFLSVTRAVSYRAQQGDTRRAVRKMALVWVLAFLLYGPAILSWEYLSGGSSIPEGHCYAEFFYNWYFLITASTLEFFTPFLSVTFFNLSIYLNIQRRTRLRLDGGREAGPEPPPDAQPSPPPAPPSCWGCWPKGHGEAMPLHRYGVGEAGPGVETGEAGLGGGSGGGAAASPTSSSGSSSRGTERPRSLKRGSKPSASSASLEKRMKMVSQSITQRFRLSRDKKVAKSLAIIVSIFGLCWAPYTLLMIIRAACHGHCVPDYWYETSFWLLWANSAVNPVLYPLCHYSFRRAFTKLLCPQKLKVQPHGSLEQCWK

Histamine H1 receptor = Histamine H1 receptor (Homo sapiens, UniProt P35367); assay: Inhibition of human histamine H1 receptor
Sequence of Histamine H1 receptor (P35367 whole entry): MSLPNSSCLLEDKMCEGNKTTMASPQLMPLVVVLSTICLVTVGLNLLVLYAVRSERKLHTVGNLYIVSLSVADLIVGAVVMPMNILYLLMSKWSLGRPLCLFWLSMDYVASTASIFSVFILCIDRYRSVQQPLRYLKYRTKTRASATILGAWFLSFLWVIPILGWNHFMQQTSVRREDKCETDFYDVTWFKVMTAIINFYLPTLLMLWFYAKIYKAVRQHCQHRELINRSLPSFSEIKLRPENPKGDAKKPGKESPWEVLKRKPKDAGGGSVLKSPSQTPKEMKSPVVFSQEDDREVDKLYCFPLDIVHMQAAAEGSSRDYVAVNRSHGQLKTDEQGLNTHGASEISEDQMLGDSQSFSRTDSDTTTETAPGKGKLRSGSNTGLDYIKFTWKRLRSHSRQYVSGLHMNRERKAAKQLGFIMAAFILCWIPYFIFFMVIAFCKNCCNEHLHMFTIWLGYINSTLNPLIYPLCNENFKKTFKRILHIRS

Histamine H4 receptor = Histamine H4 receptor (Homo sapiens, UniProt Q9H3N8); assay: Inhibition of human histamine H4 receptor

Sequence of Histamine H2 receptor (P25021 whole entry): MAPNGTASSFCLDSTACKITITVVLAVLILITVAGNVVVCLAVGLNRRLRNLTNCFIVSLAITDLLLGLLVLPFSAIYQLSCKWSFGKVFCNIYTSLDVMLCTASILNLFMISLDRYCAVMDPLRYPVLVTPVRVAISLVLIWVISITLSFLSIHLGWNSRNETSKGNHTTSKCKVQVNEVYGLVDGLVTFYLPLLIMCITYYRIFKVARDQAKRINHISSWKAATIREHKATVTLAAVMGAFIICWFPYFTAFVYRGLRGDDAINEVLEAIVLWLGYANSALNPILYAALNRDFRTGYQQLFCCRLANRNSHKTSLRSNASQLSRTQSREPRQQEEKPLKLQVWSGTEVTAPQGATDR
Sequence of Histamine H3 receptor (Rattus norvegicus, UniProt Q9QYN8) (Q9QYN8 whole entry): as the sequence (P58406 whole entry) above, with A15T, T286A, G290A, H387R, V389I counted along it

Ki (Histamine H3 receptor [1]): 2.8 nM
IC50 (Histamine H2 receptor): > 10000 nM
Ki (Histamine H3 receptor [2]): 5.9 nM
IC50 (Histamine H1 receptor): > 10000 nM
IC50 (Histamine H4 receptor): > 10000 nM
SMILES: COc1cccc2c1O[C@@H](c1ccc(OCCCN3CCCC3)cc1)[C@H](C)S2(=O)=O
